{"data": "Measurements of several laboratories", "Spike glycoprotein": "Spike glycoprotein (Severe acute respiratory syndrome coronavirus 2, UniProt P0DTC2)", "note": "Each line is one published result; the experiments were not run side by side."}
{"Structure (SMILES)": "C=C1C[C@@]23CC[C@H]4[C@@](C)(CCC[C@@]4(C)C(=O)O[C@@H]4O[C@H](CO)[C@@H](O)[C@H](O)[C@H]4O)[C@@H]2CC[C@]1(O[C@@H]1O[C@H](CO)[C@@H](O)[C@H](O)[C@H]1O)C3", "target": "Spike glycoprotein", "observed": "binding", "technique": "BLI", "endpoint": "koff", "value": "0.122 s⁻¹"}
{"Structure (SMILES)": "CC[C@H](C)[C@@H]1NC(=O)[C@H](Cc2ccc(O)cc2)NC(=O)[C@H](C(C)C)NC(=O)[C@H]([C@@H](C)CC)NC(=O)[C@H](CO)NC(=O)[C@H](Cc2ccc(O)cc2)NC(=O)CSC[C@@H](C(N)=O)NC(=O)CNC(=O)[C@H](CCCNC(=N)N)NC(=O)CNC(=O)[C@H](C(C)C)NC(=O)[C@H](Cc2ccccc2)NC(=O)[C@H](CCCNC(=N)N)NC(=O)[C@H](C(C)C)NC(=O)[C@H](CCC(=O)O)NC(=O)CNC(=O)[C@H](CCCCN)NC1=O", "target": "Spike glycoprotein", "observed": "binding", "endpoint": "koff", "value": "0.0058 s⁻¹"}
{"Structure (SMILES)": "O=c1c(O)c(-c2ccc(O)cc2)oc2cc(O)cc(O)c12", "target": "Spike glycoprotein", "observed": "binding", "technique": "BLI", "endpoint": "koff", "value": "0.053 s⁻¹"}
{"Structure (SMILES)": "Nc1ncc(-c2nc(N3CCOCC3)nc(N3CCOCC3)n2)c(C(F)F)n1", "target": "Tyrosine-protein kinase ABL1, non-phosphorylated (ABL1, Homo sapiens, UniProt P00519)", "observed": "binding", "technique": "competition with immobilised ligand", "concentration": "10 µM", "endpoint": "remaining binding", "value": "70%"}
{"Structure (SMILES)": "O=c1cc(-c2ccccc2)oc2c(O)c(O)ccc12", "target": "Spike glycoprotein", "observed": "binding", "technique": "BLI", "endpoint": "koff", "value": "0.0482 s⁻¹"}
{"Structure (SMILES)": "Cn1cc(-c2cc(F)cc(N3CCn4c(cc5c4CCCC5)C3=O)c2CO)cc(Nc2ccc(N3CCN(C4COC4)CC3)cn2)c1=O", "target": "Tyrosine-protein kinase ABL1 (ABL1, Homo sapiens, UniProt P00519, E255K)", "observed": "enzyme activity", "mode": "inhibitor", "concentration": "0.1 µM", "endpoint": "inhibition", "value": "1%"}
{"Structure (SMILES)": "COc1ncccc1-c1cnn2ccc(N3CCN(C(=O)OC(C)C)CC3)nc12", "target": "Serine/threonine-protein kinase RIO1 (RIOK1, Homo sapiens, UniProt Q9BRS2)", "observed": "binding", "technique": "competition with immobilised ligand", "concentration": "1 µM", "endpoint": "remaining binding", "value": "3.9%"}
{"Structure (SMILES)": "Cn1cc(-c2cccc(N3CCc4c(sc5c4CC(C)(C)C5)C3=O)c2CO)cc(Nc2ccncn2)c1=O", "target": "Serine/threonine-protein kinase WNK2 (WNK2, Homo sapiens, UniProt Q9Y3S1)", "observed": "enzyme activity", "mode": "inhibitor", "concentration": "1 µM", "endpoint": "inhibition", "value": "2%"}
{"Structure (SMILES)": "C=C[C@@](C)(/C=C/c1ccc(O)cc1)CCC=C(C)C", "target": "Spike glycoprotein", "observed": "binding", "endpoint": "kon", "value": "1190 M⁻¹ s⁻¹"}
{"Structure (SMILES)": "CCCCCCCCCCCCCCCCCCCCCCCCCC(=O)N[C@@H](CO[C@H]1O[C@H](CO)[C@H](O)[C@H](O)[C@H]1O)[C@H](O)[C@H](O)CCCCCCCCCCCCCC", "target": "Cd1d1 (Mus musculus, UniProt P11609)", "observed": "binding", "technique": "SPR", "endpoint": "kon", "value": "63000 M⁻¹ s⁻¹"}
{"Structure (SMILES)": "CC[C@H](C)[C@@H]1NC(=O)[C@H](C)NC(=O)[C@H](CCCCN)NC(=O)[C@H](Cc2c[nH]c3ccccc23)NC(=O)[C@H](CC(C)C)NC(=O)[C@H](CC(C)C)NC(=O)[C@H](C(C)C)NC(=O)[C@H](CC(=O)O)NC(=O)[C@H](Cc2ccccc2)NC(=O)[C@H](Cc2ccc(O)cc2)NC(=O)[C@@H](Cc2ccc(O)cc2)NC(=O)CSC[C@@H](C(N)=O)NC(=O)[C@H](CO)NC1=O", "target": "Spike glycoprotein", "observed": "binding", "endpoint": "koff", "value": "0.065 s⁻¹"}
{"Structure (SMILES)": "Cc1nn(C)cc1-c1nc2c(N3CCN(Cc4ccc(Cl)cc4)CC3)c(Cl)cnc2[nH]1", "target": "Tyrosine-protein kinase ABL1, non-phosphorylated (ABL1, Homo sapiens, UniProt P00519, H396P)", "observed": "binding", "technique": "competition with immobilised ligand", "concentration": "1 µM", "endpoint": "remaining binding", "value": "100%"}
{"Structure (SMILES)": "C#Cc1n[nH]c2c(-c3cn(C(C)c4ccccn4)c(=O)[nH]c3=O)cc(F)cc12 (stereo not shown)", "target": "Receptor tyrosine-protein kinase erbB-2 (ERBB2, Homo sapiens, UniProt P04626)", "observed": "enzyme activity", "mode": "inhibitor", "concentration": "1 µM", "endpoint": "inhibition", "value": "-4.5%"}
